Measurements: ChEMBL document CHEMBL1212875, “Improved inhibition of the histone acetyltransferase PCAF by an anacardic acid derivative” (Bioorg Med Chem, 2010)
Activity calls are given as the source filed them. The rule behind the calls is not given here.

Assays:
[1] = biological target: T1, Histone acetyltransferase KAT2B (Homo sapiens, UniProt Q92831); assay: Inhibition of human recombinant histone acetyltransferase PCAF by ELISA
Summary of the method: (§1)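 Indirect ELISA. Biotinylated histone H4 peptide (300 nM coating) captured on streptavidin wells. Recombinant human PCAF (240 nM solution) preincubated 15 min with inhibitor in 100 mM HEPES pH 7.4, 0.1% BSA, 0.16% Triton X-100. Reaction started with Ac-CoA (40 µM solution) for 15 min. Detection by anti-acetyl-Lys antibody, HRP secondary, TMB, A450. No-inhibitor wells = 100%, no-Ac-CoA = 0%. Triplicate; DMSO stocks.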

[2] = biological target: T1, Histone acetyltransferase KAT2B; assay: Inhibition of human recombinant histone deacetylase PCAF at 1 mM by ELISA; summary of the method: as §1
Target sequence in this assay (Q92831 whole entry, looked up): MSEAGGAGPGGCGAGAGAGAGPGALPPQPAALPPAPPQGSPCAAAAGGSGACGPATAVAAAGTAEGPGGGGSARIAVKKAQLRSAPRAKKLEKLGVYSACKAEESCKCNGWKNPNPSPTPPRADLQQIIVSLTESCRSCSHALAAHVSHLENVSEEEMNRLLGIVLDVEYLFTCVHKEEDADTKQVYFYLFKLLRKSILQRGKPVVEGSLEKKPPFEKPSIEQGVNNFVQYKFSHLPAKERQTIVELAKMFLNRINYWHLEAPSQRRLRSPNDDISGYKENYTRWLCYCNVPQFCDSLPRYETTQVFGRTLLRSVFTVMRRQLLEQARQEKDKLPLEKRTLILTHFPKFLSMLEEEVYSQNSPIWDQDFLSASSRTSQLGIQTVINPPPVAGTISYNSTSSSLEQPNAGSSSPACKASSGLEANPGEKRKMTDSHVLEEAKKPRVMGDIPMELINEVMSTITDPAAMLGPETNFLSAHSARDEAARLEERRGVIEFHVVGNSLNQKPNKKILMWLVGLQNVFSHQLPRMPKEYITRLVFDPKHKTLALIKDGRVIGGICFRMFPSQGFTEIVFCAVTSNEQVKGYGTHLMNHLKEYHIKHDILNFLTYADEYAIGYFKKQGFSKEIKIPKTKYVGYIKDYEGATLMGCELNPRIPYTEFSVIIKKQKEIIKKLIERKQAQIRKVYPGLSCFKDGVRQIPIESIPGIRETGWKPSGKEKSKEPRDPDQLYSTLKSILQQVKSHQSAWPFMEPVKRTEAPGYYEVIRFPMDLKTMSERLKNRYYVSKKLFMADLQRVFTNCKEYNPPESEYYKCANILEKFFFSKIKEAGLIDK

[3] = biological target: T1, Histone acetyltransferase KAT2B; assay: Inhibition of […] in human HepG2 cells assessed as decrease in SAHA-induced histone H4 acetylation levels at 30 uM after 24 hrs by Western blotting; format: cell-based
Summary of the method: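 HepG2 cells in DMEM with 10% heat-inactivated FBS at 37 °C, 5% CO2; grown to ~70% confluency, FBS-starved 16 h, then treated 24 h with 5 µM SAHA plus inhibitor at sub-toxic concentrations. Histones extracted, ~5 µg resolved by SDS-PAGE, immunoblotted with anti-acetyl-histone H4; densitometry with Coomassie loading check. Levels relative to untreated cells (100%), mean ± SEM of three independent experiments.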
Target sequence in this assay (Q92831 whole entry, looked up): as above

[4] = biological target: T1, Histone acetyltransferase KAT2B; assay: Inhibition of histone acetyltransferase PCAF in human HepG2 cells assessed as decrease in SAHA-induced histone H4 acetylation levels at 60 uM after 24 hrs by Western blotting
Target sequence in this assay (Q92831 whole entry, looked up): as above

Structure (SMILES)	inhibition [1]	further results
CCCCCCCCCCc1cc(O)cc(O)c1C(=O)O	Active	–
CCCCCCCCCCc1cccc(O)c1C(=O)O	Active	–
CCCCCCCCCCCCCCCc1cc(O)cc(O)c1C(=O)O	Active	–
C=CC/C=C\C/C=C\CCCCCCCc1cccc(O)c1C(=O)O [ANACARDIC ACID]	Active	IC50 [1]: 1000 µM; inhibition [2]: 40%; inhibition [3]: Active; inhibition [4]: Active
CCCCCOc1ccc(/C=C\c2cccc(O)c2C(=O)O)cc1	–	IC50 [1]: 662 µM; inhibition [3]: Active; inhibition [4]: Active
COc1ccccc1OCCCc1cccc(O)c1C(=O)O	Active	–
O=C(O)c1c(O)cccc1OCc1ccccc1	–	inhibition [2]: 20%
CCCCCOc1ccc(CCc2cccc(O)c2C(=O)O)cc1	Active	–
CCCCCCCCCCCCCCOc1cccc(O)c1C(=O)O	Active	–
CCCCCCCc1ccc(CCc2cccc(O)c2C(=O)O)cc1	Active	–
